≈ marks a conversion by molar mass, not a printed value. Calls of active or inactive are those of the source. The calls are words filed in the database; no cut-off is given here.
Experiments:
Escherichia coli = test: Antibacterial activity against Escherichia coli C-600 after 24 hrs by agar cup diffusion method; assay type: functional
Method in brief: (§1)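 Nutrient agar seeded with culture, poured 3–4 mm; six 10 mm cups per plate, one as DMF solvent control. Compounds dissolved in DMF (stock 1 mg/mL), two-fold serial dilutions 32–512 µg/mL, 0.1 mL per cup. Incubation 24 h at 37 °C; inhibition zone diameter read in mm. MIC taken as intercept of log concentration versus zone diameter plot; ciprofloxacin reference.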

Rattus norvegicus [1] = test: Antiinflammatory activity in albino rat assessed as inhibition of carrageenan-induced paw edema at 100 mg/kg, po administered 30 mins prior to carrageenan challenge measured after 4 hrs; assay type: functional
Method in brief: (§2)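 Male albino rats, 140–150 g, groups of 5, acclimatized 3 days, water only on the last day. Oral dosing in carboxymethylcellulose vehicle 30 min before subplantar 1% carrageenan (0.1 mL) into one hind paw; contralateral paw given saline. Paw thickness by digital plethysmometer at 0–5 h. Percent inhibition from difference between paws, treated versus vehicle control; indomethacin reference; mean ± SEM.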

[2] = Nitric oxide release in phosphate buffer at pH 7.4 after 1 hr by Griess diazotization reaction method in presence of L-cysteine; parameters: concentration or dose not given beside the values
Method in brief: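 Incubation in pH 7.4 phosphate buffer with L-cysteine for 1 h at 37 °C. Then 1 mL of mixture treated with Griess reagent (sulfanilamide, N-naphthylethylenediamine, phosphoric acid); absorbance read at 540 nm after 25 min. Nitrite quantified against sodium nitrite standard curve; % release = found/theoretical NO × 100.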

Pseudomonas aeruginosa = test: Antibacterial activity against Pseudomonas aeruginosa after 24 hrs by agar cup diffusion method; assay type: functional; method in brief: as §1
Staphylococcus aureus = test: Antibacterial activity against Staphylococcus aureus NCTC 6571 after 24 hrs by agar cup diffusion method; assay type: functional; method in brief: as §1
Rattus norvegicus [3] = test: Antiinflammatory activity in albino rat assessed as inhibition of carrageenan-induced paw edema at 100 mg/kg, po administered 30 mins prior to carrageenan challenge measured after 2 hrs; assay type: functional; method in brief: as §2
Bacillus subtilis = test: Antibacterial activity against Bacillus subtilis after 24 hrs by agar cup diffusion method; assay type: functional; method in brief: as §1
Rattus norvegicus [4] = test: Antiinflammatory activity in albino rat assessed as inhibition of carrageenan-induced paw edema at 100 mg/kg, po administered 30 mins prior to carrageenan challenge measured after 3 hrs; assay type: functional; method in brief: as §2
Rattus norvegicus [5] = test: Gastrointestinal toxicity in albino rat assessed as ulcer index at 100 mg/kg, po; assay type: organism-based; parameters: dose 100 mg/kg, route oral; details: in vivo
Method in brief: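 Rats from the paw edema study killed by ether overdose; stomachs removed, opened and examined for visible lesions. Each lesion scored 0–5 by length (0 none, 1 petechiae, 2 <1 mm, 3 1–2 mm, 4 2–4 mm, 5 >4 mm erosions). Scores summed per rat; group ulcer index is the mean lesion score.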

Rattus norvegicus [6] = test: Antiinflammatory activity in albino rat assessed as inhibition of carrageenan-induced paw edema at 100 mg/kg, po administered 30 mins prior to carrageenan challenge measured after 5 hrs; assay type: functional; method in brief: as §2
Rattus norvegicus [7] = test: Antiinflammatory activity in albino rat assessed as inhibition of carrageenan-induced paw edema at 100 mg/kg, po administered 30 mins prior to carrageenan challenge measured after 1 hr; assay type: functional; method in brief: as §2

SMILES	MIC (Escherichia coli; C-600, 24 h) [µg/mL]	MIC (Pseudomonas aeruginosa) [µg/mL]	MIC (Staphylococcus aureus)	MIC (Bacillus subtilis) [µg/mL]	MIC (Staphylococcus aureus; NCTC 6571, 24 h) [µg/mL]	MIC (Escherichia coli)	inhibition in vivo at 100 mg/kg (Rattus norvegicus [1]) [%]	Activity [2] [%]	inhibition in vivo at 100 mg/kg (Rattus norvegicus [3]) [%]	inhibition in vivo at 100 mg/kg (Rattus norvegicus [4]) [%]	UI (Rattus norvegicus [5])	inhibition in vivo at 100 mg/kg (Rattus norvegicus [6]) [%]	inhibition in vivo at 100 mg/kg (Rattus norvegicus [7]) [%]
O=C(Nc1ccc(S(=O)(=O)Nc2ncccn2)cc1)c1nn(-c2ccccc2)c(-c2ccccc2)c1/C(=N/O)c1ccccc1	30.9 (≈ 50.1 µM)	23.3 (≈ 37.9 µM)	inactive	54.7 (≈ 88.8 µM)	–	–	51.5	7.4	26.7	31.7	7.6	56.5	16.4
Cc1ccc(NC(=O)c2nn(-c3ccccc3)c(-c3ccccc3)c2C(=O)c2ccccc2)cc1	16.1 (≈ 35.3 µM)	4.3 (≈ 9.4 µM)	inactive	33.8 (≈ 73.9 µM)	–	–	30.2	–	29.1	28.3	4	51.2	42.5
O=C(OCCBr)c1nn(-c2ccccc2)c(-c2ccccc2)c1C(=O)c1ccccc1	24 (≈ 50.6 µM)	6.04 (≈ 12.7 µM)	inactive	47.5 (≈ 99.9 µM)	–	–	41.2	–	28.4	30.2	11	52.2	25.4
Cc1ccc(NC(=O)c2nn(-c3ccccc3)c(-c3ccccc3)c2/C(=N/O)c2ccccc2)cc1	28.6 (≈ 60.6 µM)	7.99 (≈ 16.9 µM)	inactive	2.87 (≈ 6.07 µM)	–	–	45.6	10.1	20	36.5	3	82.6	12.7
O=C(O)c1nn(-c2ccccc2)c(-c2ccccc2)c1C(=O)c1ccccc1	16.1 (≈ 43.7 µM)	1.92 (≈ 5.21 µM)	inactive	10.8 (≈ 29.2 µM)	–	–	51.5	–	35	36.5	8	56.6	32.7
COc1ccc2c(c1)c(CC(=O)O)c(C)n2C(=O)c1ccc(Cl)cc1 [INDOMETHACIN]	–	–	–	–	–	–	–	–	–	–	69.5	–	–
O=C(O)c1cn(C2CC2)c2cc(N3CCNCC3)c(F)cc2c1=O [CIPROFLOXACIN]	1.2 (≈ 3.62 µM)	30.8 (≈ 93 µM)	–	0.61 (≈ 1.84 µM)	52.4 (≈ 158 µM)	–	–	–	–	–	–	–	–
O=C(O)c1ccc(NC(=O)c2nn(-c3ccccc3)c(-c3ccccc3)c2/C(=N/O)c2ccccc2)cc1	2.8 (≈ 5.57 µM)	13.6 (≈ 27.1 µM)	–	29.5 (≈ 58.7 µM)	50.5 (≈ 100 µM)	–	61.8	9.3	45	47.6	8.5	81.2	45.5
O=C(c1ccccc1)c1c(C(=O)N2CCN(C(=O)CCl)CC2)nn(-c2ccccc2)c1-c1ccccc1	1.37 (≈ 2.67 µM)	61.5 (≈ 120 µM)	inactive	11.2 (≈ 21.8 µM)	–	–	–	–	–	–	–	–	–
COc1ccc(NC(=O)c2nn(-c3ccccc3)c(-c3ccccc3)c2C(=O)c2ccccc2)cc1	4.5 (≈ 9.5 µM)	22.9 (≈ 48.4 µM)	inactive	43.8 (≈ 92.5 µM)	–	–	43	–	42.5	28.3	33.3	52.9	40

More lines, in order of falling MIC (Pseudomonas aeruginosa), values ahead:

MIC (Escherichia coli; C-600, 24 h) [µg/mL]	MIC (Pseudomonas aeruginosa) [µg/mL]	MIC (Staphylococcus aureus)	MIC (Bacillus subtilis) [µg/mL]	MIC (Staphylococcus aureus; NCTC 6571, 24 h) [µg/mL]	MIC (Escherichia coli)	SMILES	inhibition in vivo at 100 mg/kg (Rattus norvegicus [1]) [%]	Activity [2] [%]	inhibition in vivo at 100 mg/kg (Rattus norvegicus [3]) [%]	inhibition in vivo at 100 mg/kg (Rattus norvegicus [4]) [%]	UI (Rattus norvegicus [5])	inhibition in vivo at 100 mg/kg (Rattus norvegicus [6]) [%]	inhibition in vivo at 100 mg/kg (Rattus norvegicus [7]) [%]
–	44.3 (≈ 73.8 µM)	inactive	47 (≈ 78.3 µM)	–	inactive	O=C(Nc1ccc(S(=O)(=O)Nc2ncccn2)cc1)c1nn(-c2ccccc2)c(-c2ccccc2)c1C(=O)c1ccccc1	27	–	18.2	25	9.3	41.2	18.2
39.9 (≈ 82.2 µM)	32.4 (≈ 66.7 µM)	inactive	1.75 (≈ 3.6 µM)	–	–	CC(=O)c1ccc(NC(=O)c2nn(-c3ccccc3)c(-c3ccccc3)c2C(=O)c2ccccc2)cc1	47.6	–	45.5	45	11	61.8	29.1
1.62 (≈ 3.24 µM)	27.2 (≈ 54.4 µM)	inactive	90.4 (≈ 181 µM)	–	–	C/C(=N\O)c1ccc(NC(=O)c2nn(-c3ccccc3)c(-c3ccccc3)c2C(=O)c2ccccc2)cc1	51.5	11.6	33.3	33.3	4	62.3	16.4
30.9 (≈ 63.4 µM)	25.3 (≈ 52 µM)	–	34.8 (≈ 71.4 µM)	64 (≈ 131 µM)	–	O=C(O)c1ccc(NC(=O)c2nn(-c3ccccc3)c(-c3ccccc3)c2C(=O)c2ccccc2)cc1	41.2	–	25	27	17	46.4	23.6
15.3 (≈ 33.4 µM)	11.3 (≈ 24.7 µM)	inactive	21.7 (≈ 47.4 µM)	–	–	O=C(OCCO[N+](=O)[O-])c1nn(-c2ccccc2)c(-c2ccccc2)c1C(=O)c1ccccc1	58.8	7.1	35	47.6	7.5	71	29.1
7.95 (≈ 19.3 µM)	1.29 (≈ 3.13 µM)	inactive	3.88 (≈ 9.41 µM)	–	–	O=C(OCCO)c1nn(-c2ccccc2)c(-c2ccccc2)c1C(=O)c1ccccc1	68.6	–	51.5	66.4	9	71.7	19.7
